Compound activity (PubChem BioAssay)
T cruzi inh = blocks replication of Trypanosoma cruzi; T. cruzi beta-gal in NIH3T3, luminescence, 90 h; inhibition, % (no concentration beside the values); 300,000 tested, 1.4% active; AID 1885;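 active = mean inhibition across valid replicates above about 55%, limit read from the data; inconclusive = mean below that limit but half or more replicates reach it; inactive = mean below it, under half of replicates reach it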;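 also: signal also drops with host cell toxicity which is not excluded here; 0% = plate median of DMSO wells and 100% = zero luminescence signal; higher percent means less beta-gal luminescence so fewer parasites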
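Assay system: NIH/3T3 host cells with β-galactosidase reporter T. cruzi; input: 5,000 host fibroblasts per well; compound: single 50 nL compound addition per well in DMSO; timing: ≥90 h infection period, 3 h prior cell attachment; measured by: GalScreen β-gal luminescence, detergent lysis, 60 min; evaluation: percent inhibition of parasite-derived β-gal signal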
Mdm2-MdmX inh = human Mdm2/MdmX binding inhibition; SaOS-2 split-luciferase Mdm2/MdmX complementation, luminescence; 330,000 tested, 3% active; O15151+Q00987; inhibition, % at 8 µM;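 active = inhibition of at least 50% at 8 µM in the primary screen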
Target sequence (O15151 whole entry, looked up): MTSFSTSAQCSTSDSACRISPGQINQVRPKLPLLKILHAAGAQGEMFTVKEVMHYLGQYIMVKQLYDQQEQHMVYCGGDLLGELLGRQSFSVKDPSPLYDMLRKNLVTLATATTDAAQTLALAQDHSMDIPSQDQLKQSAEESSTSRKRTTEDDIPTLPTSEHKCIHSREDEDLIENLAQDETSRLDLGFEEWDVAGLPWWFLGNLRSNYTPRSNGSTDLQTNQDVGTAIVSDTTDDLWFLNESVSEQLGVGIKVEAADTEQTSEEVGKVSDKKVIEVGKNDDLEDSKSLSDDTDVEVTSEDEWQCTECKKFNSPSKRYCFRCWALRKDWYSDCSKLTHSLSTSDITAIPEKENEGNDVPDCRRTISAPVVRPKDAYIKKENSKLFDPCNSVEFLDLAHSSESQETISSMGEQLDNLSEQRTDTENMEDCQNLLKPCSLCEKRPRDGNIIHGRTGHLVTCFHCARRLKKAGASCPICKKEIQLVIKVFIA
Target sequence (Q00987 whole entry, looked up): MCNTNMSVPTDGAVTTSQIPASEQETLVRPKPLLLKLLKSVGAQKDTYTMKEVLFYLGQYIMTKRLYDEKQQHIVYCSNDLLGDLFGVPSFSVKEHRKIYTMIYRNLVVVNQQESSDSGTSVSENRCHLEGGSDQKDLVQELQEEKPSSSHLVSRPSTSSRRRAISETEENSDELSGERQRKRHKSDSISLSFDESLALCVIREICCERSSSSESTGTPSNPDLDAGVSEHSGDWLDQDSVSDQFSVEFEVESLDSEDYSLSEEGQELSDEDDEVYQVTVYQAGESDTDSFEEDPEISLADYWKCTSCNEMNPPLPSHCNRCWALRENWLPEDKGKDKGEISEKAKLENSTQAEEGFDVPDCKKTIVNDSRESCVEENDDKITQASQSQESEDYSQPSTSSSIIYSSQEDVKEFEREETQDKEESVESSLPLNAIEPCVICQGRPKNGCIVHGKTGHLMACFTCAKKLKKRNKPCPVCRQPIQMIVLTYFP
Lmaj promast = reduces viability of Leishmania major promastigotes. resazurin fluorescence viability. inhibition, % at 10 µM. 200,000 tested, 9% active. AID 1063; in the data active = inhibition above about 50%;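 also: promastigotes grown with compound for 44 hours at 28 °C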
Beta apoptosis = blocks beta cell apoptosis; INS-1E cytokine-induced death, ATP luminescence, 48 h; percent of positive-control rescue, neutral wells zero; protection from apoptosis, % (test concentration not listed); 300,000 tested, 0.8% active;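 active = Every replicate reaches about 75%, or at least half do and their mean reaches it too, limit read from the data; inconclusive = At least half of replicates reach the limit but their mean does not; inactive = Under half of replicates reach the limit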;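 also: 0% = cytokine-treated negative control wells and 100% = positive control rescue; higher means more ATP so stronger rescue from cytokine killing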
SKKanGAS inh = inhibitors of SKKanGAS S. pyogenes growth in kanamycin (SK-promoter or general growth effect); 300,000 tested, 1.3% active; inhibition, % at 7.5 µM; BacTiter-Glo, 6 h; AID 1662;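 active = mean replicate score, as percent of positive control median, at least 50; inconclusive = mean below 50 but one replicate at or above 50; inactive = mean and every replicate below 50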;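 also: strain carries kanamycin resistance gene driven by streptokinase promoter and grows in 40 µg/ml kanamycin; loss of luminescence reflects streptokinase promoter inhibition or plain growth inhibition; 0% = median of DMSO wells and 100% = positive control at its reference dose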
CSC inhib = cancer stem cell inhibition; cancer stem cell-like cells viability, luminescence; 300,000 tested, 1.1% active; inhibition, % at 7.5 µM; in the data active = inhibition above about 75%; inconclusive = no clear call, values can overlap the other calls; tested in HMLE shEcad cells
Mdm2-MdmX conf = confirmation of human Mdm2/MdmX interaction inhibitors | shares compounds with Mdm2-MdmX inh | inhibition, % at 8 µM | Mdm2-MdmX binding, luminescent assay | 10,000 tested, 55% active; in the data active = inhibition above about 40%
FLuc counter = counter-screen for Mdm2/MdmX inhibitors: full-length luciferase. shares compounds with Mdm2-MdmX inh. SaOS-2 full-length luciferase counterscreen, luminescence. inhibition, % at 8 µM. 6,200 tested, 77% active. AID 504607;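 active = mean inhibition at 8 µM reaching about 37%, which flags the compound as non-specific, limit read from the data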;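 also: p53-null SaOS-2 cells with luciferase driven by a doxycycline-inducible promoter; compound on cells about two nights before reading with doxycycline added after day one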
* = called active by the depositor; u = inconclusive; x = no result given. Hits are enriched below; roughly 9.4% of the tested compounds scored in any of these assays.

SMILES | T cruzi inh | Mdm2-MdmX inh | Lmaj promast | Beta apoptosis | SKKanGAS inh | CSC inhib | Mdm2-MdmX conf | others
Cc1sc(NC(=O)c2ccco2)c(CN2CCC(C)CC2)c1C | 21 | -22 | 4 | -3 | 4 | 26 | x
Cc1cccc2c1-c1sc(C(=O)NCCCN3CCCC(C)C3)cc1CO2 (stereo not given) | 14 | 67* | x | 14 | -3 | 12 | 49* | FLuc counter=59*
Cc1ccc(C(=O)NC(C#N)=C(Cl)Cl)cc1 | 52 | 100* | 15 | x | -3 | x | 99* | FLuc counter=53*
CCOC(=O)c1ccc(NC(=S)N(CCCN2CCN(CC)CC2)Cc2ccco2)cc1 | -3 | 10 | 20 | -25 | -4 | 15 | x
CSc1nc2c(c(=O)[nH]c(=O)n2C)n1Cc1ccc(Cl)cc1 | 16 | 29 | x | 6 | -4 | -2 | x
O=[N+]([O-])c1ccc(P(=O)(Cc2ccccc2)c2ccccc2O)cc1 (stereo not given) | 1 | -5 | x | -4 | 6 | -12 | x
Nc1c(C(=O)O)ccc2c1C(=O)c1ccccc1C2=O | 9 | 10 | -4 | 11 | 10 | -3 | x
Oc1ccccc1C(Nc1nccs1)c1ccc2cccnc2c1O (stereo not given) | 63* | 64* | x | 87* | 75* | 138* | 78* | FLuc counter=48*
COc1ccc(-c2nn(-c3ccccc3)cc2/C=N/O)cc1OC | 35 | 28 | x | -13 | -3 | 32 | x
CC(C)(C)c1ccc(Cn2c(=O)cnc3ccccc32)cc1 | 10 | 72* | x | 13 | 0 | 72 | 77* | FLuc counter=26
CC(C)Nc1nc(Cl)nc(NCCOc2ccccc2)n1 | 3 | -5 | 20 | 1 | -7 | -1 | x
CCN(C(=O)c1cccc(S(=O)(=O)N(C)C)c1)C12CC3CC(CC(C3)C1)C2 | 15 | 5 | x | 17 | 9 | 53 | x
CN(Cc1ccc(Cl)cc1Cl)C(=O)CCNC(=O)c1ccco1 | x | 11 | x | -8 | x | x | x
O=C(NCc1ccco1)c1cc2n(n1)C(C(F)(F)F)CC(c1ccc(Br)cc1)N2 (stereo not given) | 2 | 8 | -5 | 27 | 10 | 11 | x
O=C1CC(N(CCc2ccccc2)C(=S)Nc2ccccc2)C(=O)N1c1ccc(Br)cc1 (stereo not given) | 53 | 68* | 37 | 43 | 69* | -6 | 38 | FLuc counter=59*
O=C(CSc1ccc(-c2ccco2)nn1)NCc1ccc(F)cc1 | -14 | 0 | 28 | -1 | -3 | x | x
CCOC(=O)c1c(NC(=O)COc2ccccc2OCC)sc2c1CC(C)(C)NC2(C)C | 44 | 97* | x | 11 | 22 | 2 | 34 | FLuc counter=90*
S=C(NCCCN1CCOCC1)N1CCN(c2nc(-c3ccc(Cl)cc3)cs2)CC1 | 2 | 62* | 76* | 85* | -20 | 104* | 11
O=C(CN1c2ccccc2Sc2ccccc21)NNC(=O)Nc1cccc(Cl)c1 | -7 | 67* | x | u | 50* | 82* | 24 | FLuc counter=90*
COc1cc(/C=C/[N+](=O)[O-])ccc1OC(=O)/C=C/c1ccc(F)cc1 | 41 | 73* | x | x | -11 | x | 71* | FLuc counter=51*
CCOc1ccc(-n2c(SCC(=O)Nc3ccc(Br)cc3)nc3n[nH]c(C)c3c2=N)cc1 | 27 | 53* | 0 | 17 | -16 | x | 41* | FLuc counter=67*
O=C(Cn1cnc2sc(-c3ccccc3)cc2c1=O)NCc1ccccc1 | -15 | 77* | -4 | x | -8 | x | 56* | FLuc counter=56*
Cc1cc(F)ccc1S(=O)(=O)Nc1ccc(C(=O)N2CCCCCC2)cc1 | x | 5 | x | 5 | x | 21 | x
COc1ccc2oc(C(=O)N3CCCc4ccccc43)c(C)c2c1 | 17 | -58 | x | 0 | 0 | -4 | x
CCOC(=O)c1ccc2nc(Nc3nc4ccc(F)cc4s3)sc2c1 | -3 | 82* | 44 | -5 | 17 | 56 | 60* | FLuc counter=11
SMILES | T cruzi inh | Mdm2-MdmX inh | Lmaj promast | Beta apoptosis | SKKanGAS inh | CSC inhib | Mdm2-MdmX conf | others
CCN(CC)CCNC(=O)c1ccc(NC(=O)c2ccc(COc3ccccc3)cc2)cc1 | 14 | 83* | x | 1 | 1 | -6 | 34
CCCNC(=O)/C(C#N)=C1\N=C(NC(=O)c2cccs2)c2ccccc21 | -3 | 40 | x | -4 | -3 | -10 | x
CN(Cc1ccccc1)C(=O)Cn1c(=O)oc2cc(S(=O)(=O)NCc3ccccc3)ccc21 | 7 | 45 | -6 | 1 | -4 | -2 | x
CCc1nc(SCC(=O)N2c3ccccc3CC2C)c2c(C)c(C)sc2n1 (stereo not given) | 28 | 98* | 5 | 20 | 50* | 48 | 93* | FLuc counter=53*
C/C(=N\NC(=O)c1cc(C)nc2ccccc12)c1ccccn1 | x | 76* | x | 104* | x | 96* | 67* | FLuc counter=36*
COc1ccc(N(CC(=O)NCCc2ccc(OC)c(OC)c2)S(=O)(=O)c2c(C)noc2C)cc1 | 10 | 8 | x | -6 | 4 | -10 | x
COc1ccc(Nc2nc(N)nc(CN3CCc4ccccc4C3)n2)cc1 | -1 | 32 | 7 | 1 | -6 | 29 | x
CC(C)Oc1cccc(C(=O)C2CCCN(C(=O)c3noc4c3CCCC4)C2)c1 (stereo not given) | 31 | -18 | -1 | -3 | 9 | 2 | x
Cc1oc(-c2ccccc2Cl)nc1CSCC(=O)N1CCCC1 | -2 | 78* | 2 | -4 | -6 | 34 | 84* | FLuc counter=26
CCOc1ccc(N2C(=O)CC(C(C)c3ccccc3)C2=O)cc1 (stereo not given) | -8 | 1 | x | x | -2 | -14 | x
CCOc1ccc(NC(=O)CN(C)C(=O)c2cccnc2SC)cc1OCC | -5 | 11 | x | -6 | -2 | -13 | x
COc1cc(OC)c2c(-c3cccc(-c4ccc(O)cc4)c3)cc(=O)oc2c1 | x | 73* | x | x | x | x | 56* | FLuc counter=43*
Cc1cc(NC(=O)CCC(=O)N(c2cccc(F)c2)C(C(=O)NC2CCCC2)c2ccc(C)o2)no1 (stereo not given) | 12 | -4 | x | -3 | 2 | x | x
CCOC(=O)c1c(NC(=O)c2ccc(C)cc2)sc2c1CC(C)(C)NC2(C)C | 32 | 93* | 33 | x | -1 | 12 | 47* | FLuc counter=96*
Cc1cc(C)n(-c2nnc3n2N=C(c2c[nH]c4ccccc24)CS3)n1 | -1 | 56* | -3 | -5 | -14 | 43 | 46* | FLuc counter=50*
Nc1ccc(Cc2nc3cc4ccccc4cc3[nH]2)cc1 | -12 | 69* | 32 | -1 | -6 | 37 | 34 | FLuc counter=70*
Cc1nc(C)c(C(=O)N/N=C/c2cn(C)c3ccccc23)s1 | -9 | 27 | 3 | -4 | -10 | 4 | x
